High-throughput results: PubChem, several laboratories
Sampled rows, rich in hits. Any-hit rate of the full collection: about 2.1%.
MC4R antag cAMP – blocks human MC4R cAMP signaling; MC4R-expressing cells, MTII-stimulated cAMP, LANCE TR-FRET; inhibition, % at 6.5 µM; 0.48% of 360,000 active; AID 540295;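 active = inhibition above its plate's cutoff, the mean of tested wells on that plate plus 3 SD, cut at about 29% in these data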;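 note: 0% = Melanotan II alone and 100% = Melanotan II plus saturating MCL0020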
Target sequence (P32245 whole entry, looked up): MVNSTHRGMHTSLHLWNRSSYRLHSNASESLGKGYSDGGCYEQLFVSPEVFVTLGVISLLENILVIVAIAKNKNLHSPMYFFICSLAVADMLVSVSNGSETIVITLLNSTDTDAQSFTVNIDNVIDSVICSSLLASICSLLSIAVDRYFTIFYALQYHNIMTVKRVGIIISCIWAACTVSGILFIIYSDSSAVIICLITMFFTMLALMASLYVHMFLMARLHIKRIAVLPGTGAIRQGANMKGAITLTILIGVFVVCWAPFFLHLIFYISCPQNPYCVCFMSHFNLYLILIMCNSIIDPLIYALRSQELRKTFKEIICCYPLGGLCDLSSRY
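System: U2OS cells stably expressing human melanocortin 4 receptor (MC4R). Reagent: Melanotan II challenge after compound preincubation. Doses: 6.5 µM. Times: 30-min compound, 1-h challenge, 1-h detection, room temperature. Measured by: TR-FRET with Eu-cAMP and labeled anti-cAMP, 671 nm. Replicates: singlicate.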
beta cell repl – inducers of beta-cell replication in MIN6 cells. 0.29% of 330,000 active. MIN6 cells proliferation, ATPlite luminescence, 48 h; cells starved in 0.2% serum; 100% = growth in 10% serum. proliferation, % at 10 µM. AID 2380;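 active = compounds whose signal lies at least 3.5 SD above the mean of all wells on their plate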;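 note: 0% = DMSO-treated cells in low-serum medium and 100% = 10% serum control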
MC4R ag barr – activates human MC4R beta-arrestin recruitment; AID 540308; activation, % at 8.9 µM; U2OS MC4R beta-arrestin complementation, luminescence; percent of melanotan II response, DMSO zero; P32245; 0.98% of 360,000 active;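 active = activation above a per-plate cutoff, the mean activation of sample wells on that plate plus 3 SD, cut at about 8% in these data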
TLR4 MyD88 comp – inhibitors of human TLR4-MyD88 binding | HeLa CL3-4 TLR4/MyD88 BLA complementation, FRET ratio | inhibition, % at 8.4 µM | 0.18% of 200,000 active | AID 861; in the data active = inhibition above about 25%;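 note: 0% = vehicle and 100% = reference inhibitor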
TLR9-MyD88 inh – inhibitors of human TLR9-MyD88 binding; CHO BLA complementation TLR9-MyD88, CCF4 FRET ratio; inhibition, % at 4.98 µM; 0.21% of 340,000 active; AID 504734;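 active = inhibition above the mean over all tested compounds plus 3 SD, cut at about 21% in these data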;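 note: 0% = DMSO only wells and 100% = clavulanate BLA inhibitor control wells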
NOD2-RIPK2 inh – inhibitors of human NOD2-RIPK2 interaction; O43353; AID 624267; CHO BLA complementation NOD2-RIPK2, CCF4 ratio; inhibition, % at 4.98 µM; 0.38% of 360,000 active; in the data active = inhibition above about 21%;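 note: 0% = vehicle only and 100% = reference blocker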
MC4R barr ag – human MC4R beta-arrestin agonism confirmation; shares compounds with MC4R ag barr; U2OS MC4R beta-arrestin recruitment, luminescence; scaled DMSO 0%, Melanotan II 100%; activation, % at 8.9 µM; 31% of 2,400 active;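 active = mean activation across replicates above the hit cutoff set in the earlier primary screen, cut at about 8% in these data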
MOR DOR agonist – OPRM1-OPRD1 heterodimer agonism counter-screen; shares compounds with MC4R ag barr; U2OS PathHunter beta-arrestin, beta-gal luminescence; percent of deltorphin B response, DMSO zero; activation, % at 9.2 µM; 5.8% of 2,400 active; AID 602194;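 active = mean activation across replicates exceeds the hit threshold derived in the earlier primary screen, cut at about 18% in these data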;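 note: 100% = deltorphin B at 0.9 µM final and 0% = DMSO alone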
* hit, by the source's call; . = no result shown.

SMILES | MC4R antag cAMP | beta cell repl | MC4R ag barr | TLR4 MyD88 comp | TLR9-MyD88 inh | NOD2-RIPK2 inh | MC4R barr ag | MOR DOR agonist
CC(=O)c1cccc(OCC(O)CNCCc2ccc(Cl)cc2)c1 (configuration not stated) | 1 | -3 | 0 | . | -11 | 5 | . | .
O=C(COc1ccccc1)NC(=S)Nc1ccc2c3c(cccc13)CC2 | 13 | -3 | 14* | -2 | -4 | -6 | 1 | 3
CCCCCNC(=O)C(C#N)c1nc2ccccc2nc1N1CCCC1 (configuration not stated) | -1 | -4 | 0 | -12 | 2 | -6 | . | .
COc1cc(Cn2c(-c3nonc3N)nc3ccccc32)ccc1C | -25 | -2 | 10* | -8 | 1 | 0 | -4 | 4
N#C/C(=C\c1cn(Cc2ccccc2)c2ccccc12)C(=O)NCc1ccco1 | 7 | 0 | 17* | 2 | -5 | -2 | 1 | 3
CC(=O)Nc1cc(-c2cccc(C(=O)NCCO)c2)cn2c(-c3cccc(C(F)(F)F)c3)cnc12 | 5 | . | 7 | . | . | 1 | . | .
O=C1Nc2ccccc2O/C1=C\c1ccccc1 | 11 | 1 | 13* | . | -10 | 12 | 1 | 5
Cc1ccc(NC(=O)c2cc(C(C)(C)C)nn2Cc2ccccc2)cc1 | 9 | -6 | 3 | . | -4 | -3 | . | .
CCOc1ccc(/C=N/OCC(=O)Nc2ccc(OCc3ccccc3)cc2)cc1OC | 12 | -5 | 13* | -2 | -7 | -28 | 8.2* | 2
CCC(=O)N1N=C(c2cccs2)CC1c1ccc(OC)cc1 (configuration not stated) | 0 | 5 | 0 | . | 6 | -12 | . | .
Cc1ccccc1OCc1nnc(SCC(=O)Nc2ccc3nc(SCC(=O)Nc4ccccc4)sc3c2)n1C | -1 | 0 | 18* | 8 | -7 | -5 | 6 | 5
O=c1[nH]c(Cn2nnc(-c3ccccc3)n2)nc2scc(-c3ccccc3)c12 | -3 | -4 | 12* | 4 | 8 | -7 | 2 | 7
O=C(/C=C/c1cc2ccccc2o1)c1ccccc1O | 20 | -7 | 15* | . | -8 | -1 | 2 | 3
O=C1/C(=C\c2ccc([N+](=O)[O-])cc2)CCc2ccccc21 | 11 | -5 | 0 | 11 | -4 | -8 | . | .
Cc1ccc(C(C)C)c(OCc2nn(CC(=O)c3ccc(OC(F)F)cc3)c3[n+]2CCCCC3)c1 | 16 | -7 | 20* | 10 | -3 | -10 | 14* | 25*
OC(c1cccc(F)c1)c1ncc(-c2ccc(Oc3ccccc3)cc2)[nH]1 (configuration not stated) | 17 | . | 10* | . | . | 5 | 4 | 10
O=C(Cc1ccc(Cl)cc1)Nc1ccc(CN2CCCCC2)cc1 | 5 | -1 | -3 | . | 0 | 2 | . | .
Cc1ccc(C2CC(c3cccs3)=NN2C(=O)CCl)cc1 (configuration not stated) | 21 | -6 | 10* | . | 9 | 0 | 4 | 27*
CCN1CCN(CC(=O)Nc2c(OC)cccc2OC)CC1 | 11 | 2 | -1 | . | -2 | 10 | . | .
O=C(CN(Cc1ccccc1)C(=O)c1csnn1)NCCc1ccccc1 | -1 | -1 | -1 | . | 6 | 4 | . | .
COC(=O)c1ccccc1NC(=O)COC(=O)/C=C/c1cccs1 | 4 | -3 | 20* | . | 2 | -12 | 4 | 2
O=C(COC(=O)c1cc([N+](=O)[O-])ccc1NCc1ccccc1Cl)NCC(F)(F)F | 2 | -2 | 13* | -1 | 0 | 10 | 4 | 4
